Assay [1] has as its target T1, DNA topoisomerase 2-alpha (Homo sapiens, UniProt P11388). The assay can be described thus: Inhibition of human topoisomerase 2 alpha-mediated relaxation of supercoiled pBR322 DNA after 30 mins by agarose gel electrophoresis. An outline of the steps:
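Compound added at constant solvent volume. Started with 1 U human topo IIα, 30 min at 37 °C. Stopped with sarkosyl/bromophenol blue/glycerol buffer. Read on 1% agarose TAE gel, ethidium-stained, imaged under UV.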

The target in assay [2] is T1, DNA topoisomerase 2-alpha. In words: Ratio IC50 of etoposide to IC50 of compound for human topoisomerase 2 alpha. An outline of the steps: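 Human topo IIα relaxation of 0.2 μg pBR322 in Tris pH 8.0 buffer with 5 mM ATP, using 1 U enzyme for 30 min at 37 °C, read on agarose gel.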
A short description of assay [3]: Antitumor against human CNE2 cells assessed as cell survival after 48 hrs by MTT assay. In kind it is functional, cell-based. To be noted: CNE-2, 48 h. The method, boiled down: (§1)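 1 × 10^4 cells per well plated and left overnight, then exposed to compound at 0–100 μM for 48 h. Per well, 20 μl of 5 mg/ml MTT added, then incubated 4 h at 37 °C. Untransformed MTT removed, formazan dissolved in DMSO, absorbance read at 570 nm, and IC50 derived. Modified Mosmann method.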
On the technique in general: Tetrazolium assays rely on reduction of a dye to a coloured formazan, in cell work by metabolically active cells.

A short description of assay [4]: Antitumor against human GLC82 cells assessed as cell survival after 48 hrs by MTT assay. In kind it is functional, cell-based. To be noted: GLC82, 48 h. An outline of the steps: as §1
The target of assay [5] is T2, DNA topoisomerase 1 (Homo sapiens) (UniProt P11387).
T2 sequence (whole entry): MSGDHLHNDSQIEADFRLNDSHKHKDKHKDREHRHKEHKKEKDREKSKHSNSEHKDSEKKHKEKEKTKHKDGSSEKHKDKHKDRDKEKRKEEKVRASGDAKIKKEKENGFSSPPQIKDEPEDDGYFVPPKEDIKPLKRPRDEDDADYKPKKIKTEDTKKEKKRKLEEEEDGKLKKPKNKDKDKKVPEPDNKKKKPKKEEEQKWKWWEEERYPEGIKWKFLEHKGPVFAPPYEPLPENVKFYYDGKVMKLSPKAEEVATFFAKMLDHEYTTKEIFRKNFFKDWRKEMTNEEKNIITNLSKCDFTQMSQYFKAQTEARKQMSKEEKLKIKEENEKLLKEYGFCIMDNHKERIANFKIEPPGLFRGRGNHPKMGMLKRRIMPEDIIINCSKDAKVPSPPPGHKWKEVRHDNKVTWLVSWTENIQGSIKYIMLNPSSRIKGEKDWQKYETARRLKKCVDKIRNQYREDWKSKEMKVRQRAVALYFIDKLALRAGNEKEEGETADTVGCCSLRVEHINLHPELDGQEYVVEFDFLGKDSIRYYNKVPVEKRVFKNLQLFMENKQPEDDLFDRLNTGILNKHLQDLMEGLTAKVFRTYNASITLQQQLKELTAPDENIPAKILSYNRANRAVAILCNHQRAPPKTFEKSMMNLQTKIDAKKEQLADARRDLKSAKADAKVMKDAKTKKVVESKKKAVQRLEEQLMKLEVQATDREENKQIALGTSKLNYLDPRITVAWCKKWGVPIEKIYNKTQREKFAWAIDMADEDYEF
The assay can be described thus: Inhibition of human topoisomerase 1-mediated relaxation of supercoiled pBR322 DNA at 250 uM after 30 mins by agarose gel electrophoresis.

Assay [6] deals with Telomerase reverse transcriptase (Homo sapiens) (UniProt O14746). The assay can be described thus: Inhibition of telomerase in human K562 cells at 20 uM using telo TAGGG telomerase PCR ELISA. In kind it is cell-based. An outline of the steps:
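TRAP-based kit with non-radioactive ELISA read-out, run on K562 human leukemia cells per the manufacturer's instructions.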
Background: In an ELISA, binding on a coated surface is turned into a signal by an enzyme label.

For another assay, the system named is Ehrlich. The assay can be described thus: Inhibition of DNA primase in mouse EAC cells assessed as incorporation of [3H]dATP to […] template at 100 uM after 1 hr by scintillation counting. In kind it is cell-based. An outline of the steps: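 DNA primase isolated from Ehrlich ascites carcinoma cells grown in culture.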

Active and inactive are the calls of the source. The calls are words filed in the database; no cut-off is given here.

T1 sequence (P11388 whole entry): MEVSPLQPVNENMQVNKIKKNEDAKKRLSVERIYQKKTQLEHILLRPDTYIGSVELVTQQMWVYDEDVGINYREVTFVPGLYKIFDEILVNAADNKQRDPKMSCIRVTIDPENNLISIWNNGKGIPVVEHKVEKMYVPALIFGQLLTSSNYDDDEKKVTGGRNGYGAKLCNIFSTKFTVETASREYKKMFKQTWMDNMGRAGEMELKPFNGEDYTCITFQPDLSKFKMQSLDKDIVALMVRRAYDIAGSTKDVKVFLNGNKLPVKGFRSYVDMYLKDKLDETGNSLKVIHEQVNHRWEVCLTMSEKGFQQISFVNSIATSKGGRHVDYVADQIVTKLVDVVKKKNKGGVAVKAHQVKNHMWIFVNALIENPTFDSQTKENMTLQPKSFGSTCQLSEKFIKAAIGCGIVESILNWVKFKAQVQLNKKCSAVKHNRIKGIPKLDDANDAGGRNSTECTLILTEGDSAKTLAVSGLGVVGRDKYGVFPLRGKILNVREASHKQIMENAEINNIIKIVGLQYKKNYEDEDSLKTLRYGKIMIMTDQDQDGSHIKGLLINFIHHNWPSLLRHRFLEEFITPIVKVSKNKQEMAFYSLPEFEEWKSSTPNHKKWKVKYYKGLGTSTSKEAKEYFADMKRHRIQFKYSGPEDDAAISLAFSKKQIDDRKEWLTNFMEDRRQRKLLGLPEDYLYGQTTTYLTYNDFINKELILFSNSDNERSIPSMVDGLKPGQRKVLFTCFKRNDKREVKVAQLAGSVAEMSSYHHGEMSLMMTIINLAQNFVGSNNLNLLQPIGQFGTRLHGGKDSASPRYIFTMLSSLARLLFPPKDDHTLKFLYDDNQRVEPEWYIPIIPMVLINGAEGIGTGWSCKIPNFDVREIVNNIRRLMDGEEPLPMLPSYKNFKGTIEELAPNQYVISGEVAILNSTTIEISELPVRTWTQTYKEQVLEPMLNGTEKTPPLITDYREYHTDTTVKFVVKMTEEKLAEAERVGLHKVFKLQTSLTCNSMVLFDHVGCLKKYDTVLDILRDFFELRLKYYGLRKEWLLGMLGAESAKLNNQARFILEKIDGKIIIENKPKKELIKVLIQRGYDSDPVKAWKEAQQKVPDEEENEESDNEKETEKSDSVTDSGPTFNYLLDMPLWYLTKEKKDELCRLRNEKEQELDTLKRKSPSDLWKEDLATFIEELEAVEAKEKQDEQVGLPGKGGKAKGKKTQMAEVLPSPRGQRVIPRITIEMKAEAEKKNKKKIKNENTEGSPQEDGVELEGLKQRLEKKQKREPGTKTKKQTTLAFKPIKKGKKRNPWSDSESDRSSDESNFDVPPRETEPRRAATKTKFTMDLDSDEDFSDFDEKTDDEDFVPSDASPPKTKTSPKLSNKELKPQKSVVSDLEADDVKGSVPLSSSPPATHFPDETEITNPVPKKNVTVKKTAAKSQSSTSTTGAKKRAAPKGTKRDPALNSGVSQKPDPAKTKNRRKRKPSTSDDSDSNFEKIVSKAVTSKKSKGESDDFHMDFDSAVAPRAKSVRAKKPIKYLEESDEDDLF
Telomerase reverse transcriptase (Homo sapiens), sequence (O14746 whole entry): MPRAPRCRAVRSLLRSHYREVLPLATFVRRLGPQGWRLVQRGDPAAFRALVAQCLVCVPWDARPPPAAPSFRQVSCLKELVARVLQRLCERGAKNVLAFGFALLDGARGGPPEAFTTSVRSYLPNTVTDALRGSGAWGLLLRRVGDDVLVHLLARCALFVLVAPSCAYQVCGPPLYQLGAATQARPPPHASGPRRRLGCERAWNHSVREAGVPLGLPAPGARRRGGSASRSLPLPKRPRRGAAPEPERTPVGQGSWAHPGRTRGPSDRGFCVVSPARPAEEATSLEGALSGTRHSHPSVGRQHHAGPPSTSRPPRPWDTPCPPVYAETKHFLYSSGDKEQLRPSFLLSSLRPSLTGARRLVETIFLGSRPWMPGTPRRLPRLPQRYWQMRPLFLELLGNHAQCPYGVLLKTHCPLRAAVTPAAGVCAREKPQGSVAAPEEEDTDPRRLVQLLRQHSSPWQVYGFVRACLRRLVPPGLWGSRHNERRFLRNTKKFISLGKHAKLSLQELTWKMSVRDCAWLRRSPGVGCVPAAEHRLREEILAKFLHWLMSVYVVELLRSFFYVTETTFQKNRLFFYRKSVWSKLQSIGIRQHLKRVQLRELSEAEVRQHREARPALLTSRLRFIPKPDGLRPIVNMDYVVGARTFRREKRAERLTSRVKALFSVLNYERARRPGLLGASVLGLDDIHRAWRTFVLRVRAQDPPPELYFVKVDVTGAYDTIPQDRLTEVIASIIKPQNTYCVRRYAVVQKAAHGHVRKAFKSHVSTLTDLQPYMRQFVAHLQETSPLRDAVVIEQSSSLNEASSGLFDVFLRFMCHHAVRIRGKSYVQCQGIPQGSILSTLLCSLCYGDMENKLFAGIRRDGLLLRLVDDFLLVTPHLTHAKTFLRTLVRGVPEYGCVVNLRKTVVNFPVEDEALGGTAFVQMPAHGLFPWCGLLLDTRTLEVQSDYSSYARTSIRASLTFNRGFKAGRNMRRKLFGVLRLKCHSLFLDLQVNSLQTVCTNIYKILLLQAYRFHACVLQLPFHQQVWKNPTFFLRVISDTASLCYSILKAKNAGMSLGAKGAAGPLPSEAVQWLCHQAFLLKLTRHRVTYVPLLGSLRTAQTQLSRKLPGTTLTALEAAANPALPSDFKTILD

The term IC50 denotes the concentration that inhibits the measured activity by half. By inhibition is commonly meant the change of the read-out against control, counted positive when it falls. Turning to `C=CCC1=COC2=C(Cl)C(=O)C(=O)c3cccc1c32`, the results for the IC50 in assay [1], in assay [3] and in assay [4] were 1.54 µM, 5.2 µM and 3.77 µM, respectively. Moreover, the Ratio IC50 in assay [2] is 39. Further, the inhibition entry in assay [5] was “Active”.

`O=C1C=C2OCCc3cccc(c32)C1=O`: the half-inhibitory concentration (IC50) is 4.83 µM in assay [3] and 5.32 µM in assay [4].

Take `O=C1C=C2OC=C(c3ccccc3)c3cccc(c32)C1=O`: the half-maximal inhibitory concentration (IC50) in assay [3] came out at 9.19 µM; in assay [4] it was 3.68 µM. For the same compound, in assay [5], the inhibition result was “Active”.

Consider `O=C1C(=O)c2cccc3c2C(=C1Cl)OCC3(O)c1ccccc1` (stereo unspecified), for which the half-inhibitory concentration (IC50) in assay [3] amounted to 2.87 µM; in assay [4], 5.63 µM. Besides, the inhibition result in assay [5] is “Active”.

For the compound `c1ccc2nc3c(cc4c5c(cccc53)CCO4)nc2c1`, the 50% inhibitory concentration (IC50) in assay [3] and in assay [4] was above 50 µM in each case.

In the case of `O=C1C=C2OCC(O)(Cc3ccccc3)c3cccc(c32)C1=O` (stereo unspecified), the half-maximal inhibitory concentration (IC50) in assay [1] is 4.88 µM; in assay [3], 4.47 µM; in assay [4], 3.82 µM. In addition, in assay [2], the Ratio IC50 worked out at 12. In addition, in assay [5], the inhibition result is “Active”.

On to `O=C1C=C2OCC(O)(c3ccccc3)c3cccc(c32)C1=O` (stereo unspecified), for which the values for the IC50 in assay [3] and in assay [4] were 3.18 µM and 5.33 µM, respectively. In assay [5], the inhibition result is “Active”.

As for `CC1=C(OCC(=O)c2ccc(C)c(C)c2)c2ccccc2C(=O)C1=O`, the IC50 in assay [3] and in assay [4] was above 50 µM throughout.

Take `O=C1C(=O)c2cccc3c2C(=C1Cl)OC=C3c1ccc(F)cc1`: the concentration for half-maximal inhibition (IC50) in assay [3] was found to be 27.5 µM; in assay [4], 31.3 µM. The inhibition entry in assay [5] is “Active”.

Regarding `O=C1C=C2OCC(O)(c3ccc(F)cc3)c3cccc(c32)C1=O` (stereo unspecified), the values for the IC50 in assay [3] and in assay [4] were 9.76 µM and 6.63 µM, respectively. In assay [5], the inhibition result was “Active”.

For `CCCC1(O)COC2=C(Cl)C(=O)C(=O)c3cccc1c32` (stereo unspecified), the values for the half-maximal inhibitory concentration (IC50) in assay [3] and in assay [4] were 3.59 µM and 7.93 µM, respectively. Moreover, in assay [5], the inhibition entry is “Active”.

In the case of `O=C1C=C2OC=C(Cc3ccccc3)c3cccc(c32)C1=O`, the IC50 worked out at 6.52 µM in assay [3] and 2.88 µM in assay [4]. Besides, the inhibition result in assay [5] is “Active”.

On to `O=C1C(=O)c2cccc3c2C(=C1Cl)OCC3(O)Cc1ccccc1` (stereo unspecified), for which the results for the IC50 in assay [3] and in assay [4] were 6.34 µM and 2.75 µM, respectively. Further, the inhibition entry in assay [5] was “Active”.

For the compound `CC1(OC(=O)c2ccccc2)COC2=C(Cl)C(=O)C(=O)c3cccc1c32` (stereo unspecified), the IC50 in assay [3] was determined as 8.05 µM; in assay [4] it was 10.8 µM. The inhibition entry in assay [5] was “Active”.

In the case of `CC1=COC2=C(C)C(=O)C(=O)c3c(C)ccc1c32` [MANSONONE F], the concentration for half-maximal inhibition (IC50) was 27.3 µM in assay [3] and 15.5 µM in assay [4]. Moreover, the inhibition result in assay [5] is “Active”.

For the compound `CC(=O)COC1=C(C)C(=O)C(=O)c2ccccc21`, the IC50 in assay [3] and in assay [4] was above 50 µM throughout.

On to `O=C1C(=O)c2cccc3c2C(=C1Cl)OC=C3c1ccccc1`, for which the IC50 is 33.3 µM in assay [3] and 40.2 µM in assay [4]. Moreover, the inhibition result in assay [5] is “Active”.

As to `O=C1C(=O)c2cccc3c2C(=C1Cl)OCC3(O)c1ccc(F)cc1` (stereo unspecified), the half-maximal inhibitory concentration (IC50) in assay [3] amounted to 13.5 µM; in assay [4], 9.74 µM. For the same compound, the inhibition entry in assay [5] was “Active”.

In the case of `CC[C@@]1(O)C(=O)OCc2c1cc1n(c2=O)Cc2cc3cc(O)ccc3nc2-1` [HYDROXYCAMPTOTHECIN], the IC50 in assay [3] stood at 1.04 µM; in assay [4], 0.23 µM.

Regarding `COc1ccc(C(=O)COC2=C(C)C(=O)C(=O)c3ccccc32)cc1`, the concentration for half-maximal inhibition (IC50) in assay [3] turned out to be 30.4 µM; in assay [4] it was 44.3 µM.

For the compound `CC1=C(OCC(=O)c2ccc(Cl)cc2)c2ccccc2C(=O)C1=O`, the IC50 in assay [3] is 30.4 µM; in assay [4], above 50 µM.

Take `CC1(O)COC2=C(Cl)C(=O)C(=O)c3cccc1c32` (stereo unspecified): the IC50 was 8.12 µM in assay [3] and 11.3 µM in assay [4]. For the same compound, the inhibition result in assay [5] is “Active”.

For the compound `O=C1C=C2OCCc3cccc(c32)/C1=N/O`, the concentration for half-maximal inhibition (IC50) in assay [3] amounted to 5.7 µM; in assay [4], 42.8 µM.

Consider `C=CCOC1=C(C)C(=O)C(=O)c2ccccc21`, for which the IC50 in assay [3] and in assay [4] was above 50 µM in each case.

Turning to `O=C1/C(=N\O)C=C2OCCc3cccc1c32`, the half-maximal inhibitory concentration (IC50) in assay [3] and in assay [4] was above 50 µM in each case.

Regarding `O=C1C=C2OC=C(c3ccc(F)cc3)c3cccc(c32)C1=O`, the figures for the 50% inhibitory concentration (IC50) in assay [3] and in assay [4] were 16 µM and 3.21 µM, respectively. The inhibition entry in assay [5] was “Active”.

In the case of `c1ccc(-c2nc3cc4c5c(cccc5c3o2)CCO4)cc1`, the IC50 in assay [3] and in assay [4] was above 50 µM throughout.

As to `CC1=C(OCC#N)c2ccccc2C(=O)C1=O`, the IC50 in assay [3] was 39.5 µM; in assay [4] it was 39.2 µM.

On to `CC1(O)COC2=CC(=O)C(=O)c3cccc1c32` (stereo unspecified), for which the IC50 in assay [3] stood at 17.3 µM; in assay [4] it was 19.2 µM.

For `CCCC1=COC2=C(Cl)C(=O)C(=O)c3cccc1c32`, the IC50 in assay [3] is 3.93 µM; in assay [4], 2.15 µM. Besides, the inhibition entry in assay [5] is “Active”.

Regarding `CC1COC2=CC(=O)C(=O)c3cccc1c32` (stereo unspecified), the values for the half-inhibitory concentration (IC50) in assay [1], in assay [3] and in assay [4] were 1.88 µM, 2.05 µM and 1.77 µM, respectively. Moreover, the Ratio IC50 in assay [2] was 32. Besides, the inhibition in assay [6] was 22%; in the assay with Ehrlich, 29%. In addition, the inhibition entry in assay [5] was “inactive”.

As for `c1cc2c3c(cc4nccnc4c3c1)OCC2`, the IC50 in assay [3] and in assay [4] was above 50 µM throughout.

Take `O=C1C(=O)c2cccc3c2C(=C1Cl)OC=C3Cc1ccccc1`: the half-inhibitory concentration (IC50) came out at 21.5 µM in assay [3] and 21.6 µM in assay [4]. In addition, in assay [5], the inhibition result was “Active”.

Regarding `C=CCC1(O)COC2=C(Cl)C(=O)C(=O)c3cccc1c32` (stereo unspecified), the concentration for half-maximal inhibition (IC50) is 3.54 µM in assay [3] and 5.33 µM in assay [4]. In addition, the inhibition entry in assay [5] is “Active”.

Source of the values: ChEMBL document CHEMBL1811824, “Synthesis and evaluation of mansonone F derivatives as topoisomerase inhibitors” (Eur J Med Chem, 2011).
